Values after ≈ are worked out from the molar mass of the structure shown.
Legend:
[1] = Inhibition of histidine-tagged HCV NS5Bdelta21 by scintillation proximity assay; set-up: species or system Hepacivirus hominis
Summary of the method: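 Soluble truncated NS5B at 12 nM. Reaction contains 0.01% w/v BSA, with no dodecyl-β-D-maltoside or IGEPAL. Other conditions follow an earlier method. IC50 is the mean of duplicate experiments on two separate weighings.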

Hepatitis C virus = experiment: Antiviral activity against Hepatitis C virus subtype 1b infected in human Huh7 cells assessed as inhibition of viral RNA replication; assay type: functional, organism-based, Hepacivirus hominis, genotype 1b, Huh-7; conditions: Hepatitis C virus, genotype 1b, Huh-7; read-out: EC50
Summary of the method: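 Stable subgenomic HCV genotype 1b replicon in Huh-7 cells carrying a modified luciferase reporter. EC50 from duplicate or more determinations. Some inhibitors were also run in a 72 h replicon format, with HCV RNA normalized to total cellular RNA. Cytotoxicity checked as TC50.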

[2] = Lipophilicity, log D at pH 7.4; assay type: physicochemical; conditions: buffer
[3] = Equilibrium solubility at pH 7.2 with amorphous solid after 24 hrs by shake flask method; assay type: physicochemical; conditions: buffer
[4] = (§1) Permeability from apical to basolateral side of the human Caco-2 cells at pH 7.4; assay type: ADME, cell-based; conditions: Caco-2, pH 7.4, read-out: permeability
Summary of the method: (§2)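 Caco-2 permeability measured in the apical-to-basal direction at pH 7.4.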

Cytochrome P450 3A4 = Cytochrome P450 3A4 (Homo sapiens, UniProt P08684); experiment: Inhibition of CYP3A4; assay type: ADME
Summary of the method: (§3)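 IC50s measured against CYP 1A2, 2C9, 2C19, 2D6 and 3A4 isozymes. The value reported is the lowest IC50, taken against the most sensitive isozyme.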

[5] = Half life in human liver microsomes at 2 uM; assay type: ADME, Microsome
Summary of the method: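 Human liver microsomes incubated with test compound at 2 µM. Stability reported as T1/2 in min.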

[6] = Inhibition of calf thymus DNA-directed RNA polymerase 2; set-up: species or system Bos taurus
Cytochrome P450 2C19 = Cytochrome P450 2C19 (Homo sapiens, UniProt P33261); experiment: Inhibition of CYP2C19; assay type: ADME; summary of the method: as §3
Cytochrome P450 2C9 = Cytochrome P450 2C9 (Homo sapiens, UniProt P11712); experiment: Inhibition of CYP2C9; assay type: ADME; summary of the method: as §3
[7] = Half life in rat liver microsomes at 2 uM; assay type: ADME, Microsome
Caco-2 = experiment: as §1; assay type: ADME, cell-based; conditions: caco-2, pH 7.4, BLD = below limit of detection; summary of the method: as §2

Sequence of Cytochrome P450 3A4 (P08684 whole entry): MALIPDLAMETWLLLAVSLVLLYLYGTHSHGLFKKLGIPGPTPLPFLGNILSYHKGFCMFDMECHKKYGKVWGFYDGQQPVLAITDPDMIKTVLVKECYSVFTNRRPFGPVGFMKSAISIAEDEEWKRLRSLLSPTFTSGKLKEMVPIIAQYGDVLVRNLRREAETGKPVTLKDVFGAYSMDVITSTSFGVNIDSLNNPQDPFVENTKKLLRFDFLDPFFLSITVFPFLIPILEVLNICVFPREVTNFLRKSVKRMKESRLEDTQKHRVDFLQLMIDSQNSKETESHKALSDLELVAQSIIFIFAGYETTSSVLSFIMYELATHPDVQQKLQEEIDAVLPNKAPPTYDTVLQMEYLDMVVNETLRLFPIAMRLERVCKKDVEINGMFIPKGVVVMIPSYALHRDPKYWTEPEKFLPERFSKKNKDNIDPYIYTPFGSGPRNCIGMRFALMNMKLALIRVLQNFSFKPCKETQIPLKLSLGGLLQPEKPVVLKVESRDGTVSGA
Sequence of Cytochrome P450 2C9 (P11712 whole entry): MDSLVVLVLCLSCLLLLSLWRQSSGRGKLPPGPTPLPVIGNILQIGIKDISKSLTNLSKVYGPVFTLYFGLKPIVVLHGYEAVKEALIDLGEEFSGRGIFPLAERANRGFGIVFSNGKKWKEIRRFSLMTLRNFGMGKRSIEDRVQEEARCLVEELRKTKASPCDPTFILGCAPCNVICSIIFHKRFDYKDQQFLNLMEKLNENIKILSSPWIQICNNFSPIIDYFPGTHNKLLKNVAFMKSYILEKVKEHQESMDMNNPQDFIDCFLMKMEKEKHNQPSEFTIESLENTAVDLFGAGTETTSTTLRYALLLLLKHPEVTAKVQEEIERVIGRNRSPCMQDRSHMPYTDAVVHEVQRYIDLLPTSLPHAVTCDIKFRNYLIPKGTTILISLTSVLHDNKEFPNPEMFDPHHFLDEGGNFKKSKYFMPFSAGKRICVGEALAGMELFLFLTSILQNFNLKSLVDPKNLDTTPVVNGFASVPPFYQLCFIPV
Sequence of Cytochrome P450 2C19 (P33261 whole entry): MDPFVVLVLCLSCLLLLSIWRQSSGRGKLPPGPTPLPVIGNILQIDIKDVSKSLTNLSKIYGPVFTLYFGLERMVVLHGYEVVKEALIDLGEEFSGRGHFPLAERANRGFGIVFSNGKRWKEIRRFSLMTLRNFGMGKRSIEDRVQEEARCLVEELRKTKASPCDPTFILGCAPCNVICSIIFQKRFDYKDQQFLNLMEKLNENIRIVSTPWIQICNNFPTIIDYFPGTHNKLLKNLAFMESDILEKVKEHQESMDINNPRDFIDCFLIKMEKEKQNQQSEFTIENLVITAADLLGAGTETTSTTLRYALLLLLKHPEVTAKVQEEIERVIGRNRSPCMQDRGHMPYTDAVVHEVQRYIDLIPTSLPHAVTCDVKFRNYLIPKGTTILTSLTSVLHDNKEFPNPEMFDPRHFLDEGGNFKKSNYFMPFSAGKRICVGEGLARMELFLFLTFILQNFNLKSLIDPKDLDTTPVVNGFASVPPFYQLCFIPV

| SMILES | IC50 [1] [nM] | EC50 (Hepatitis C virus) [nM] | solubility thermodynamic at 24 h [3] [µg/mL] | Papp A→B [4] [×10⁻⁶ cm/s] | half-life at 2 µM [5] [h] | IC50 [6] [nM] | also measured |
| --- | --- | --- | --- | --- | --- | --- | --- |
| CN(C)C(=O)Cn1c(-c2ccoc2)c(C2CCCCC2)c2ccc(C(=O)O)cc21 | 20 | 800 | 240 (≈ 608 µM) | 12.8 | 4.17 | > 250000 | logD [2]: 1.45; IC50 (Cytochrome P450 3A4): >= 26 uM |
| CC(C)N1CCN(C(=O)Cn2c(-c3ccoc3)c(C3CCCCC3)c3ccc(C(=O)O)cc32)CC1 | 40 | 830 | 18 (≈ 37.7 µM) | 7 | > 5 | > 250000 | IC50 (Cytochrome P450 3A4; read-out: IC50): ≥ 8000 nM |
| O=C(O)c1ccc2c(C3CCCCC3)c(-c3ccoc3)n(CC(=O)N3CCC(N4CCCC4)CC3)c2c1 | 20 | 380 | 79 (≈ 157 µM) | 1.4 | > 5 | > 250000 |  |
| CN1CCN(C(=O)Cn2c(-c3ccoc3)c(C3CCCCC3)c3ccc(C(=O)O)cc32)CC1 | 40 | 450 | 7 (≈ 15.6 µM) | 1.7 | 1.17 | > 250000 |  |
| O=C(O)c1ccc2c(C3CCCCC3)c(-c3ccoc3)n(CC(=O)N3CCCCC3)c2c1 | 40 | 820 |  |  |  | > 250000 |  |
| O=C(O)c1ccc2c(C3CCCCC3)c(-c3cccs3)n(CC(=O)N3CCC(N4CCCC4)CC3)c2c1 | 20 | 460 | 60 (≈ 115 µM) | 0.2 | > 5 | > 250000 | IC50 (Cytochrome P450 2C19): ≥ 11000 nM |
| CCCN(C)C(=O)Cn1c(-c2ccoc2)c(C2CCCCC2)c2ccc(C(=O)O)cc21 | 50 | 1700 |  |  |  | > 250000 |  |
| CN(C)C(=O)Cn1c(-c2ccco2)c(C2CCCCC2)c2ccc(C(=O)O)cc21 | 40 | 1500 |  |  |  | > 250000 |  |
| O=C(O)c1ccc2c(C3CCCCC3)c(-c3ccoc3)n(CC(=O)N3CCOCC3)c2c1 | 30 | 600 | 105 (≈ 241 µM) | 5.2 | > 5 | > 250000 | IC50 (Cytochrome P450 2C9): ≥ 24000 nM; half-life at 2 µM [7]: 4.8 h |
| O=C(O)c1ccc2c(C3CCCCC3)c(-c3ccsc3)n(CC(=O)N3CCOCC3)c2c1 | 40 | 330 |  |  |  | > 250000 |  |
| CN(C)C(=O)Cn1c(-c2ccccc2)c(C2CCCCC2)c2ccc(C(=O)O)cc21 | 40 | 1400 |  |  |  | > 250000 |  |
| CCN(CC)CCN(C)C(=O)Cn1c(-c2ccoc2)c(C2CCCCC2)c2ccc(C(=O)O)cc21 | 30 | 460 |  |  |  | > 250000 |  |
| O=C(O)c1ccc2c(C3CCCCC3)c(-c3ccoc3)n(CC(=O)N3CCC(O)CC3)c2c1 | 20 | 2000 |  |  |  | > 250000 |  |
| CN(CCO)C(=O)Cn1c(-c2ccoc2)c(C2CCCCC2)c2ccc(C(=O)O)cc21 | 20 | 1500 | 1300 (≈ 3060 µM) |  | 4.58 | > 250000 | permeability (Caco-2): BLD |
| CN(C)C(=O)Cn1c(-c2ccsc2)c(C2CCCCC2)c2ccc(C(=O)O)cc21 | 40 | 640 |  |  |  | > 250000 |  |
| O=C(O)c1ccc2c(C3CCCCC3)c(-c3ccoc3)n(CC(=O)N3CCC(CCO)CC3)c2c1 | 70 | 1300 |  |  |  | > 250000 |  |
| O=C(O)c1ccc2c(C3CCCCC3)c(-c3ccoc3)n(CC(=O)N3CCC(N4CCCCC4)CC3)c2c1 | 30 | 780 |  |  |  | > 250000 |  |
| O=C(O)c1ccc2c(C3CCCCC3)c(-c3ccccc3)n(CC(=O)N3CCOCC3)c2c1 | 70 | 700 |  |  |  | > 250000 |  |
| Cn1c(-c2ccoc2)c(C2CCCCC2)c2ccc(C(=O)O)cc21 | 16 | 4200 |  |  |  |  | logD [2]: 3.26 |
| CN(CCc1ccncc1)C(=O)Cn1c(-c2ccoc2)c(C2CCCCC2)c2ccc(C(=O)O)cc21 | 30 | 630 |  |  |  | > 250000 |  |
| CN1CCC(N(C)C(=O)Cn2c(-c3ccoc3)c(C3CCCCC3)c3ccc(C(=O)O)cc32)CC1 | 20 | 130 | 290 (≈ 607 µM) | 0.2 | > 5 | > 250000 |  |
| CCN1CCN(C(=O)Cn2c(-c3ccoc3)c(C3CCCCC3)c3ccc(C(=O)O)cc32)CC1 | 30 | 410 | 12 (≈ 25.9 µM) | 6.5 | > 5 | > 250000 | IC50 (Cytochrome P450 3A4; read-out: IC50): ≥ 16000 nM |
| CN(C)C(=O)Cn1c(-c2cccs2)c(C2CCCCC2)c2ccc(C(=O)O)cc21 | 20 | 600 |  |  |  | > 250000 |  |
| O=C(O)c1ccc2c(C3CCCCC3)c(-c3ccccc3)n(CC(=O)N3CCC(N4CCCC4)CC3)c2c1 | 40 | 380 | 47 (≈ 91.5 µM) | < 0.1 | 1.85 | > 250000 |  |
| O=C(O)c1ccc2c(C3CCCCC3)c(-c3ccoc3)n(CC(=O)N3CCN(CCO)CC3)c2c1 | 20 | 1300 |  |  |  | > 250000 |  |
| O=C(O)c1ccc2c(C3CCCCC3)c(-c3ccco3)n(CC(=O)N3CCC(N4CCCC4)CC3)c2c1 | 30 | 1200 |  |  |  | > 250000 |  |
| CNC(=O)Cn1c(-c2ccoc2)c(C2CCCCC2)c2ccc(C(=O)O)cc21 | 50 | 2000 |  |  |  | > 250000 |  |
| O=C(O)c1ccc2c(C3CCCCC3)c(-c3ccsc3)n(CC(=O)N3CCC(N4CCCC4)CC3)c2c1 | 30 | 1000 |  |  |  | > 250000 |  |

From ChEMBL document CHEMBL1156857, “N-Acetamideindolecarboxylic acid allosteric 'finger-loop' inhibitors of the hepatitis C virus NS5B polymerase: discovery and initial optimization studies” (Bioorg Med Chem Lett, 2010)
